The nature of assay [1]: Inhibition of yeast recombinant FTase by fluorescent-based assay. More on the design: species or system Saccharomyces cerevisiae.
In assay [2] the target is T1, Protein farnesyltransferase (Homo sapiens, UniProt P49354+P49356). In words: Inhibition of human recombinant FTase by fluorescent-based assay. It is filed as protein-complex assay.
Assay [3] addresses T1, Protein farnesyltransferase. In words: Binding affinity to FPP site of human recombinant FTase by competitive Michaelis-Menten analysis. It is filed as protein-complex assay. The procedure, abridged:
(§1)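 Partially purified recombinant human FTase, fluorescent farnesylation of dansyl-GCVLS. Buffer: 5.8 mM DTT, 6 mM MgCl2, 12 µM ZnCl2, 0.18% octyl-glucopyranoside, 53 mM Tris/HCl pH 7.5. Kinetics: FPP varied with Dns-GCVLS fixed at 2.5 µM, or peptide varied with FPP fixed at 10 µM.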

The target is the same in assay [4]. In words: Binding affinity to CaaX site of human recombinant FTase by non-competitive Michaelis-Menten analysis for enzyme-inhibitor complex. It is filed as protein-complex assay. The procedure, abridged:
as §1

For assay [5] the target is unchanged. Description: Binding affinity to CaaX site of human recombinant FTase by non-competitive Michaelis-Menten analysis for enzyme-substrate-inhibitor complex. It is filed as protein-complex assay. The procedure, abridged: as §1
The test system of assay [6] is Trypanosoma brucei brucei. Description: Antitrypanosomal activity against Trypanosoma brucei brucei 93 blood stream form at 10 uM after 72 hrs by alamar blue assay. It is filed as functional. Conditions: for inhibition at 10 µM: Trypanosoma brucei, 93, 72 h. The procedure, abridged: (§2)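 Strain 93 bloodstream forms cultured in HMI9 + 10% FCS, 37 °C, 5% CO2. Log-phase cells harvested at 3000g and seeded at 3 × 10^4 cells/mL. Inhibitors 0–100 µM, final DMSO 1%, 72 h. AlamarBlue (resazurin) added, read 4 h later at ex 530/em 590 nm. Inhibition relative to drug-free cells; triplicates, experiment repeated twice.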

Assay [7] has as its system Trypanosoma brucei brucei. Description: Antitrypanosomal activity against Trypanosoma brucei brucei WT2913 procyclic form at 10 uM after 72 hrs by alamar blue assay. Conditions: for inhibition at 10 µM: WT2913, 72 h. It is filed as functional. The gist of the method:
(§3)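 Strain WT 2913 procyclic forms kept in semi-defined medium 79 + 10% heat-inactivated FCS at 27 °C. Log-phase cells spun at 3000g and seeded at 1 × 10^6 cells/mL. Exposed 72 h to 0–100 µM inhibitor in 1% final DMSO. Resazurin (AlamarBlue) fluorescence read after a further 4 h, ex 530/em 590 nm. Growth inhibition versus untreated; triplicates, done twice.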
(Alamar Blue is a resazurin reagent that responds to reducing activity.)

Another assay has as its system Plasmodium falciparum. Description: Antiplasmodial activity against Plasmodium falciparum FcB1/Columbia assessed as [3H]hypoxanthine incorporation after 24 hrs by liquid scintillation spectrophotometer. It is filed as functional, organism-based. The procedure, abridged:
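FcB1/Colombia (chloroquine-resistant) grown on human erythrocytes in RPMI 1640 + 8% heat-inactivated human serum, 37 °C, 3% CO2/6% O2/91% N2. Twofold serial dilutions from 10 mM DMSO stocks; asynchronous cultures at 1% parasitemia, 1% final hematocrit, 24 h, then 0.5 µCi [3H]-hypoxanthine for 24 h more. Freeze-thaw, filter harvest, scintillation counting versus same-plate control. IC50 from concentration–response curve; mean ± SD of several independent experiments.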

Assay [8] has as its system KB. In words: Cytotoxicity against human KB cells at 10 uM after 72 hrs by MTS assay. It is filed as functional. The gist of the method: (§4)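 KB cells seeded at 2000/well and exposed 72 h to compound in medium with 1% final DMSO; docetaxel as positive control. Viability by MTS, OD 490 nm. Cytotoxicity index = OD treated/OD control × 100, from triplicates across three experiments.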

For assay [9], the system named is Trypanosoma brucei brucei. Description: Antitrypanosomal activity against Trypanosoma brucei brucei 93 blood stream form at 1 uM after 72 hrs by alamar blue assay. It is filed as functional. The gist of the method:
as §2

The subject of assay [10] is Trypanosoma brucei brucei. Description: Antitrypanosomal activity against Trypanosoma brucei brucei WT2913 procyclic form at 1 uM after 72 hrs by alamar blue assay. It is filed as functional, organism-based. The procedure, abridged: as §3
The test system of assay [11] is KB. Description: Cytotoxicity against human KB cells at 1 uM after 72 hrs by MTS assay. It is filed as functional, cell-based. The procedure, abridged: as §4
The target in assay [12] is T1, Protein farnesyltransferase. In words: Binding affinity to Dns-GCVLS peptide site of human recombinant FTase by competitive Michaelis-Menten analysis. It is filed as protein-complex assay. The gist of the method:
as §1

The structures appear in SMILES notation. Activity calls are given as the source filed them. The calls are words filed in the database; no cut-off is given here. Some results are limits rather than exact numbers.

As usually defined, the IC50 is the concentration at which inhibition is half-maximal. With `CC(C)=CCC/C(C)=C/CC/C(C)=C/CCC(=O)NS(=O)(=O)c1ccccc1`, the half-maximal inhibitory concentration (IC50) in assay [1] (read-out: IC50) and in [2] (read-out: IC50) was over 200 µM each time.
Usually Ki stands for a measure of affinity in units of concentration, obtained from inhibition or displacement. Broadly, the inhibition is the percentage by which the read-out fell short of the control. As for `CCOC(=O)C(C/C=C/c1ncc(CN[C@H](C(=O)N[C@@H](Cc2ccccc2)C(=O)N[C@@H](CCSC)C(=O)O)C(C)C)n1C)(C/C=C(\C)CC/C=C(\C)CCC=C(C)C)C(=O)O` (stereo partly specified), the values for the Ki in assay [3], in assay [4] and in assay [5] were 0.5 µM, 17 µM and 15 µM, respectively. Moreover, the inhibition result (in [6]; in assay [7]; with KB [8]) was “inactive” throughout. Besides, the figures for the IC50 (in the assay with Plasmodium falciparum; in [2] (read-out: IC50)) were 17.2 µM and 0.64 µM, respectively.
In the case of `CC(C)=CCC/C(C)=C/CC/C(C)=C/CCC(=O)NO`, the half-inhibitory concentration (IC50) result in [1] is reported as “Not Active”.
Turning to `CCOC(=O)C(C/C=C(\C)CC/C=C(\C)CCC=C(C)C)(CCCc1ncc(CN[C@H](C(=O)N[C@@H](Cc2ccccc2)C(=O)N[C@@H](CCSC)C(=O)O)C(C)C)n1C)C(=O)O` (stereo partly specified), the inhibitory constant (Ki) worked out at 0.23 µM in assay [3], 7.7 µM in assay [4] and 5.6 µM in assay [5]. In addition, the inhibition result (in assay [6]; in [7]; in the assay with KB [8]) was “inactive” in each case. Besides, the IC50 in the assay on Plasmodium falciparum was determined as 31.4 µM; in assay [2] (read-out: IC50), 0.24 µM.
Regarding `CC(C)=CCC/C(C)=C/CC/C(C)=C/COC(C(=O)O)C(=O)O`, the IC50 in assay [1] (read-out: IC50) was found to be 5 µM; in [2] (read-out: IC50) it was 0.88 µM.
Taken in the same sequence, the figures for `CC(C)=CCC/C(C)=C/CC/C(C)=C/CCC(=O)NC(C(=O)O)C(=O)O` were 200 µM and 60 µM.
The corresponding values for `CC(C)=CCC/C(C)=C/CC/C(C)=C/CCC(=O)CCCC(=O)O` are 15 µM and 60 µM.
On to `CCOC(=O)C(C/C=C/c1ncc(CN[C@H](C(=O)N[C@@H](Cc2ccccc2)C(=O)N[C@@H](CCSC)C(=O)OC)C(C)C)n1C)(C/C=C(\C)CC/C=C(\C)CCC=C(C)C)C(=O)OCC`, for which the inhibition at 10 µM in assay [6] came out at 92%; in [7] it was 28%; in the assay with KB [8], 60%. Also, the Activity in [9] was determined as 64%. In addition, the result (in [10]; with KB [11]) was inactive. Further, the concentration for half-maximal inhibition (IC50) was 1.1 µM in the assay with Plasmodium falciparum and “Not Active” in assay [2].
Turning to `CCOC(=O)C(C/C=C(\C)CC/C=C(\C)CCC=C(C)C)(CCCc1ncc(CN[C@H](C(=O)N[C@@H](Cc2ccccc2)C(=O)N[C@@H](CCSC)C(=O)OC)C(C)C)n1C)C(=O)OCC`, the figures for the inhibition at 10 µM (in assay [7]; with KB [8]) were 54% and 44%, respectively. Besides, the result (in assay [10]; in the assay with KB [11]) was inactive. The IC50 in the assay on Plasmodium falciparum is 1 µM; in [2], “Not Active”.
Consider `CC(C)=CCC/C(C)=C/CC/C(C)=C/C(c1nccn1C)C(CC(=O)O)C(=O)O` (stereo unspecified), for which the IC50 in [2] (read-out: IC50) stood at 12 µM.
For `CC(C)=CCC/C(C)=C/CC/C(C)=C/CC(=O)CCCC(=O)O`, the IC50 came out at 35 µM in [1] (read-out: IC50) and 60 µM in [2] (read-out: IC50).
The corresponding values for `CC(C)=CCC/C(C)=C/CC/C(C)=C/CCC(=O)NS(=O)(=O)O` are over 200 µM and 85 µM.
Taken in the same sequence, the figures for `CC(C)=CCC/C(C)=C/CC/C(C)=C/COC(=O)CCC(=O)O` were 100 µM and 130 µM.
The corresponding values for `CC(C)=CCC/C(C)=C/CC/C(C)=C/COC(=O)CC(=O)O` are 80 µM and 160 µM.
Regarding `CSCC[C@H](NC(=O)[C@H](Cc1ccccc1)NC(=O)[C@@H](NCc1cnc(CCCC(CC(=O)O)C(=O)O)n1C)C(C)C)C(=O)O` (stereo partly specified), in assay [2] (read-out: IC50), the IC50 stood at 60 µM.
On to `CC(C)=CCC/C(C)=C/CC/C(C)=C/CCC(N)=O`, for which the half-maximal inhibitory concentration (IC50) entry in assay [1] was “Not Active”; in assay [2] (read-out: IC50), over 200 µM.
With `CC(C)=CCC/C(C)=C/CC/C(C)=C/CCC(=O)CCC(=O)O`, the IC50 in [1] (read-out: IC50) is 80 µM; in assay [2] (read-out: IC50) it was over 200 µM.
For `CC(C)=CCC/C(C)=C/CC/C(C)=C/CC(C(=O)O)C(=O)O`, the inhibitory constant (Ki) in assay [3] is 0.26 µM. The result in assay [12] was inactive. Also, the half-maximal inhibitory concentration (IC50) came out at 4 µM in [1] (read-out: IC50) and 0.9 µM in assay [2] (read-out: IC50).
Turning to `CCOC(=O)C(C/C=C(\C)CC/C=C(\C)CCC=C(C)C)(CCCc1nccn1C)C(=O)OCC`, in assay [6], the inhibition at 10 µM stood at 89%. Further, in assay [9], the Activity is 24%. For the same molecule, the half-inhibitory concentration (IC50) in the assay on Plasmodium falciparum came to 4 µM.
Consider `CC(C)=CCC/C(C)=C/CC/C(C)=C/C=C/C(N)=O`, for which the 50% inhibitory concentration (IC50) entry in assay [1] and in assay [2] was “Not Active” in each case.
Turning to `CC(C)=CCC/C(C)=C/CC/C(C)=C/CCCC(=O)O`, the values for the concentration for half-maximal inhibition (IC50) in assay [1] (read-out: IC50) and in assay [2] (read-out: IC50) were 42 µM and 170 µM, respectively.
Taken in the same sequence, the figures for `CCCCCCCCCCCCCC/C(C(=O)O)=C(\C)C(=O)O` [CHAETOMELLIC ACID A] were 0.34 µM and 0.175 µM.
The corresponding values for `CC(C)=CCC/C(C)=C/CC/C(C)=C/C/C=C/C(=O)O` are 40 µM and 130 µM.
As to `CC(C)=CCC/C(C)=C/CC/C(C)=C/C=C(C(=O)O)C(=O)O`, in assay [2], the IC50 result is listed as “Not Active”.
Turning to `CC(C)=CCC/C(C)=C/CC/C(C)=C/CC(CCCc1nccn1C)(C(=O)O)C(=O)O`, the IC50 in [2] (read-out: IC50) turned out to be 21 µM.
As to `CC(C)=CCC/C(C)=C/CC/C(C)=C/C=C/C(=O)NC(C(=O)O)C(=O)O`, the IC50 in assay [2] (read-out: IC50) is 10 µM.

The values are drawn from ChEMBL document CHEMBL1159062, “Towards the synthesis of bisubstrate inhibitors of protein farnesyltransferase: Synthesis and biological evaluation of new farnesylpyrophosphate analogues” (Bioorg Med Chem, 2010).
